Usually IC50 stands for the concentration that gives 50% inhibition.

Molecules are shown by their SMILES. ≈ marks a conversion by molar mass, not a printed value.

Holding throughout (assay type): functional
Test [1] concerns Radical scavenging activity. Briefly: Antioxidant activity assessed as DPPH radical scavenging activity in ethanol solution at 50 ug/mL. In a few lines: (§1)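 Compound dissolved in ethanol, then ethanolic DPPH added. Incubated 30 min in the dark. DPPH decrease read as absorbance at 517 nm against an ethanol blank, with ascorbic acid as reference. % activity = [(A0 − Ai)/A0] × 100, where A0 is absorbance without compound and Ai with compound. IC50 taken from activity across concentrations.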
For orientation: The DPPH test is a chemical assay of radical scavenging.

Test [2] deals with Radical scavenging activity. Nature of the test: Antioxidant activity assessed as DPPH radical scavenging activity in ethanol solution at 100 ug/mL. In a few lines:
as §1

The subject of test [3] is Radical scavenging activity. Nature of the test: Antioxidant activity assessed as DPPH radical scavenging activity in ethanol solution at 5 ug/mL. In a few lines: as §1
Test [4] relates to Radical scavenging activity. Nature of the test: Antioxidant activity assessed as DPPH radical scavenging activity in ethanol solution at 10 ug/mL. In a few lines: as §1
Test [5] deals with Radical scavenging activity. Nature of the test: Antioxidant activity assessed as DPPH radical scavenging activity in ethanol solution. In a few lines:
as §1

Test [6] relates to Radical scavenging activity. Briefly: Antioxidant activity assessed as DPPH radical scavenging activity in ethanol solution at 25 ug/mL. The method, boiled down: as §1

Regarding `Cc1cc(O)c(C(C)C)cc1/N=C/c1ccc(F)cc1`, the Activity was found to be 73.2% in test [1]; 79.2% in test [2]; 21.7% in test [3]; 44.1% in test [4]; 62.9% in test [6]. Further, in test [5], the IC50 worked out at 25.59 µg/mL (≈ 94.3 µM).
Regarding `O=C1O[C@H]([C@@H](O)CO)C(O)=C1O` [ASCORBIC ACID], the Activity amounted to 94.4% in test [1]; 95.6% in test [2]; 18.9% in test [3]; 45% in test [4]; 85% in test [6]. Moreover, the IC50 in test [5] was found to be 11.66 µg/mL (≈ 66.2 µM).
Regarding `Cc1cc(O)c(C(C)C)cc1/N=C/c1ccc(Br)cc1`, the Activity stood at 72.5% in test [1]; 80.9% in test [2]; 27.7% in test [3]; 46.9% in test [4]; 60% in test [6]. For the same compound, the IC50 in test [5] amounted to 22.05 µg/mL (≈ 66.4 µM).
In the case of `Cc1cc(O)c(C(C)(C)C)cc1/N=C/c1cccnc1`, the Activity in test [1] stood at 70.3%; in test [2] it was 78.3%; in test [3], 20.1%; in test [4], 37.6%; in test [6], 54.5%. In addition, the IC50 in test [5] worked out at 34.03 µg/mL (≈ 127 µM).
As for `Cc1cc(O)c(C(C)C)cc1/N=C/c1ccc2c(c1)OCO2`, the Activity in test [1] is 82.5%; in test [2], 89.5%; in test [3] it was 27.3%; in test [4] it was 48%; in test [6], 74.5%. Besides, in test [5], the IC50 is 11.95 µg/mL (≈ 40.2 µM).
With `Cc1cc(O)c(C(C)C)cc1/N=C/c1ccc(C(C)C)cc1`, the Activity in test [1] stood at 70.5%; in test [2] it was 82.6%; in test [3], 24.5%; in test [4], 50.8%; in test [6] it was 67.5%. In addition, the half-maximal inhibitory concentration (IC50) in test [5] amounted to 18.66 µg/mL (≈ 63.2 µM).
Regarding `Cc1ccc(/C=N/c2cc(C(C)(C)C)c(O)cc2C)cc1`, the Activity turned out to be 69.6% in test [1]; 75.7% in test [2]; 27.2% in test [3]; 48.4% in test [4]; 57.7% in test [6]. Moreover, the IC50 in test [5] amounted to 24.32 µg/mL (≈ 86.4 µM).
Consider `Cc1ccc(C(C)C)c(O)c1` [THYMOL], for which the Activity was 21.3% in test [1]; 29.5% in test [2]; 3.07% in test [3]; 5.49% in test [4]; 14.7% in test [6]. In addition, the half-maximal inhibitory concentration (IC50) in test [5] worked out at 167.57 µg/mL (≈ 1120 µM).
In the case of `Cc1cc(O)c(C(C)C)cc1/N=C/c1ccc(C(C)(C)C)cc1`, the Activity in test [1] turned out to be 73.5%; in test [2], 83.8%; in test [3] it was 23.6%; in test [4], 51.6%; in test [6] it was 66.2%. Further, in test [5], the IC50 is 18.37 µg/mL (≈ 59.4 µM).
As to `Cc1cc(O)c(C(C)C)cc1/N=C/c1ccccn1`, the Activity in test [1] was 74.6%; in test [2] it was 92.8%; in test [3] it was 25.5%; in test [4], 43.6%; in test [6] it was 58.4%. For the same compound, in test [5], the IC50 was 23.86 µg/mL (≈ 93.8 µM).
Turning to `Cc1cc(O)c(C(C)(C)C)cc1/N=C/c1ccccc1`, the Activity in test [1] worked out at 75.7%; in test [2] it was 87%; in test [3], 28%; in test [4] it was 49.6%; in test [6], 61.1%. The IC50 in test [5] was found to be 18.6 µg/mL (≈ 69.6 µM).
For `Cc1cc(O)c(C(C)C)cc1/N=C/c1ccc(Cl)cc1`, the Activity was determined as 74.1% in test [1]; 79.8% in test [2]; 22.4% in test [3]; 44.7% in test [4]; 63.8% in test [6]. Moreover, the IC50 in test [5] is 24.11 µg/mL (≈ 83.8 µM).
For `Cc1cc(O)c(C(C)(C)C)cc1/N=C/c1ccc2c(c1)OCO2`, the Activity is 87.5% in test [1]; 89.3% in test [2]; 25.1% in test [3]; 49.8% in test [4]; 68.5% in test [6]. For the same compound, the IC50 in test [5] came to 13.64 µg/mL (≈ 43.8 µM).
Take `Cc1cc(O)c(C(C)(C)C)cc1/N=C/c1ccc(C(C)(C)C)cc1`: the Activity in test [1] is 73%; in test [2] it was 86.7%; in test [3], 27.5%; in test [4], 45.6%; in test [6], 65.2%. In test [5], the IC50 is 20.05 µg/mL (≈ 62 µM).
Consider `Cc1cc(O)c(C(C)(C)C)cc1/N=C/c1ccc(Cl)cc1`, for which the Activity is 73.9% in test [1]; 79.8% in test [2]; 29.7% in test [3]; 42.6% in test [4]; 61.5% in test [6]. Also, in test [5], the IC50 is 22.2 µg/mL (≈ 73.6 µM).
As to `Cc1cc(/N=C/c2ccccn2)c(C(C)C)cc1O`, the Activity in test [1] is 75.5%; in test [2], 78.1%; in test [3] it was 23.4%; in test [4], 41.2%; in test [6], 65.2%. The IC50 in test [5] was 24.4 µg/mL (≈ 95.9 µM).
For the compound `Cc1cc(O)c(C(C)C)cc1/N=C/c1ccccc1`, the Activity worked out at 77.9% in test [1]; 83.8% in test [2]; 31.6% in test [3]; 45.2% in test [4]; 60.6% in test [6]. The half-inhibitory concentration (IC50) in test [5] is 18.55 µg/mL (≈ 73.2 µM).
Consider `CCCc1ccc(/C=N/c2cc(C)c(O)cc2C(C)C)cc1`, for which the Activity in test [1] was found to be 76.6%; in test [2], 84.7%; in test [3], 23.9%; in test [4] it was 44.6%; in test [6], 63.9%. Also, the IC50 in test [5] is 22.03 µg/mL (≈ 74.6 µM).
Regarding `Cc1cc(/N=C/c2ccc(C(C)(C)C)cc2)c(C(C)C)cc1O`, the Activity amounted to 70.2% in test [1]; 79.2% in test [2]; 25% in test [3]; 49.9% in test [4]; 62.1% in test [6]. Also, the IC50 in test [5] stood at 21.89 µg/mL (≈ 70.7 µM).
As for `Cc1cc(/N=C/c2ccc(Cl)cc2)c(C(C)C)cc1O`, the Activity in test [1] stood at 68%; in test [2], 75.6%; in test [3], 27.8%; in test [4], 47.3%; in test [6], 59.6%. In addition, in test [5], the IC50 amounted to 24.29 µg/mL (≈ 84.4 µM).
Regarding `Cc1cc(/N=C/c2ccc([N+](=O)[O-])cc2)c(C(C)C)cc1O`, the Activity in test [1] was determined as 55.8%; in test [2] it was 68.6%; in test [3], 17.1%; in test [4] it was 32%; in test [6], 43%. Besides, the IC50 in test [5] came out at 51.92 µg/mL (≈ 174 µM).
In the case of `Cc1cc(O)c(C(C)(C)C)cc1/N=C/c1ccc(F)cc1`, the Activity in test [1] is 72%; in test [2], 75.3%; in test [3], 28.5%; in test [4], 41.8%; in test [6], 57%. Besides, the IC50 in test [5] amounted to 26.96 µg/mL (≈ 94.5 µM).
Regarding `Cc1ccc(/C=N/c2cc(C(C)C)c(O)cc2C)cc1`, the Activity was 71.4% in test [1]; 75.1% in test [2]; 27.3% in test [3]; 45% in test [4]; 64.7% in test [6]. In test [5], the 50% inhibitory concentration (IC50) was 21.89 µg/mL (≈ 81.9 µM).
Turning to `Cc1ccc(C(C)C)cc1O` [CARVACROL], the Activity in test [1] was 27.4%; in test [2], 37.4%; in test [3], 5.17%; in test [4], 9.91%; in test [6] it was 18.4%. The IC50 in test [5] is 131.24 µg/mL (≈ 874 µM).
`Cc1cc(/N=C/c2ccc(F)cc2)c(C(C)C)cc1O`: the Activity in test [1] is 66.3%; in test [2], 73.7%; in test [3], 22.5%; in test [4] it was 41.1%; in test [6] it was 58.8%. Moreover, the IC50 in test [5] was determined as 32.52 µg/mL (≈ 120 µM).
In the case of `CCc1ccc(/C=N/c2cc(C(C)(C)C)c(O)cc2C)cc1`, the Activity in test [1] worked out at 72.4%; in test [2], 80.9%; in test [3] it was 27.1%; in test [4], 47.2%; in test [6] it was 56.3%. Moreover, the IC50 in test [5] stood at 24.04 µg/mL (≈ 81.4 µM).
Regarding `Cc1cc(/N=C/c2cccnc2)c(C(C)C)cc1O`, the Activity in test [1] was determined as 71.1%; in test [2] it was 73.8%; in test [3], 21.8%; in test [4], 34.2%; in test [6], 61.9%. Also, the IC50 in test [5] is 32.76 µg/mL (≈ 129 µM).
In the case of `Cc1cc(O)c(C(C)(C)C)cc1/N=C/c1ccc([N+](=O)[O-])cc1`, the Activity was determined as 62.4% in test [1]; 73% in test [2]; 16.8% in test [3]; 26% in test [4]; 45.3% in test [6]. Further, in test [5], the IC50 came out at 47.39 µg/mL (≈ 152 µM).
With `CCc1ccc(/C=N/c2cc(C(C)C)c(O)cc2C)cc1`, the Activity in test [1] came to 72.4%; in test [2], 77%; in test [3], 28.8%; in test [4], 43%; in test [6], 64.7%. In test [5], the IC50 came to 21.62 µg/mL (≈ 76.8 µM).
For the compound `Cc1cc(/N=C/c2ccc3c(c2)OCO3)c(C(C)C)cc1O`, the Activity in test [1] was 77.5%; in test [2], 88.8%; in test [3], 28.8%; in test [4], 45.4%; in test [6], 68.6%. In addition, the IC50 in test [5] is 16.58 µg/mL (≈ 55.8 µM).
With `Cc1ccc(/C=N/c2cc(C)c(O)cc2C(C)C)cc1`, the Activity is 73.4% in test [1]; 81.3% in test [2]; 22.1% in test [3]; 44.9% in test [4]; 60.7% in test [6]. Moreover, the IC50 in test [5] was found to be 25.58 µg/mL (≈ 95.7 µM).
For `Cc1cc(/N=C/c2ccc(Br)cc2)c(C(C)C)cc1O`, the Activity in test [1] amounted to 64.5%; in test [2] it was 79.9%; in test [3], 28.8%; in test [4], 45.4%; in test [6] it was 63.1%. Further, the IC50 in test [5] turned out to be 23.77 µg/mL (≈ 71.5 µM).
